The values below come from ChEMBL document CHEMBL1250424, “Design, synthesis and evaluation of 2-amino-4-m-bromoanilino-6-arylmethyl-7H-pyrrolo[2,3-d]pyrimidines as tyrosine kinase inhibitors and antiangiogenic agents” (Bioorg Med Chem, 2010).

The target in experiment [1] is Epidermal growth factor receptor (Homo sapiens, UniProt P00533). Kind of experiment: Inhibition of EGFR expressed in human A431 cells. It counts as cell-based, A-431.
For experiment [2], the target named is Vascular endothelial growth factor receptor 2 (Homo sapiens, UniProt P35968). Kind of experiment: Inhibition of VEGFR2 expressed in human A431 cells. It is filed as cell-based, A-431.
Experiment [3] deals with Platelet-derived growth factor receptor beta (Homo sapiens, UniProt P09619). Kind of experiment: Inhibition of PDGFRbeta expressed in human A431 cells. It counts as cell-based, A-431.
The test system of a further experiment is A-431. Kind of experiment: Cytotoxicity against human A431 cells. It is filed as functional, cell-based. An outline of the steps:
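Growth inhibition of A431 cells, which over-express EGFR, measured in culture. Cisplatin was run in each evaluation as the reference standard. Each assay was performed 2-3 times, with 4-5 replicates per assay.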

Experiment [4] is described as follows: Antiangiogenic activity in fertilized chicken egg by CAM assay. It counts as functional, Gallus gallus.

Sequence of Vascular endothelial growth factor receptor 2 (P35968 whole entry): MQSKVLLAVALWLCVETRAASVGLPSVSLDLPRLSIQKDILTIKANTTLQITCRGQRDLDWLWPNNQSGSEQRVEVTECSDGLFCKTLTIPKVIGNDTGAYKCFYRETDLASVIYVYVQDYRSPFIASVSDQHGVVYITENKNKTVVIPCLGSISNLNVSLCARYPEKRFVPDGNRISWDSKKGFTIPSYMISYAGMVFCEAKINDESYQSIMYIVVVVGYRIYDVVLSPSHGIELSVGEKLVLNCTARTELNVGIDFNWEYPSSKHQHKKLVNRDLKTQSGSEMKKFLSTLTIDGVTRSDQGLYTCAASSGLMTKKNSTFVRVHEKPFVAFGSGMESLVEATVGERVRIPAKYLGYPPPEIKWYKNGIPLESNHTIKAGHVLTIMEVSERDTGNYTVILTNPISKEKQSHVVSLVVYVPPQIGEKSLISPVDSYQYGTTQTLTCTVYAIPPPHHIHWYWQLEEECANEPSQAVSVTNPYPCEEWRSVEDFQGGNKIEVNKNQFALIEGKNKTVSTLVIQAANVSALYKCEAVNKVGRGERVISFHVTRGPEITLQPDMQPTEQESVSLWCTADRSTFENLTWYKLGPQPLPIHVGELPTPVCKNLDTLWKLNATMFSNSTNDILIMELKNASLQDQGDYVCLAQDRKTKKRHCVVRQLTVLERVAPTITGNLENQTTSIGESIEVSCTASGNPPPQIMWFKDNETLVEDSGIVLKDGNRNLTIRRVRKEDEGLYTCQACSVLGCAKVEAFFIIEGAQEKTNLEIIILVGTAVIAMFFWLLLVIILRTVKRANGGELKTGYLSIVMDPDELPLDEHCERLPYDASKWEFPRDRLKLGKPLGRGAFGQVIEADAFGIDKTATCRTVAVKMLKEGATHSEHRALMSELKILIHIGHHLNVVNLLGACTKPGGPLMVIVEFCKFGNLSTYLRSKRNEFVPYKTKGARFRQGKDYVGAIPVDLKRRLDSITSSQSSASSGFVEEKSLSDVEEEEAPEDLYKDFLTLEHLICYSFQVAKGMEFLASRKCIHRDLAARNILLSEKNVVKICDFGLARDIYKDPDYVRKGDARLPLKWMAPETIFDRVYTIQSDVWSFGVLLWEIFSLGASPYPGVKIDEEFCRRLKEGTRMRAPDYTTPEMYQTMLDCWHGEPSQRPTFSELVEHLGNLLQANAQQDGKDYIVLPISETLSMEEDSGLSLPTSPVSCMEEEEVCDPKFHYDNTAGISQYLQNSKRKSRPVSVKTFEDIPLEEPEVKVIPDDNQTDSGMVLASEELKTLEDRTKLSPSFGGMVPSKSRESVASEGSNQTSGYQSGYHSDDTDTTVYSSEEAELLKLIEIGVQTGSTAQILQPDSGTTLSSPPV
Sequence of Epidermal growth factor receptor (P00533 whole entry): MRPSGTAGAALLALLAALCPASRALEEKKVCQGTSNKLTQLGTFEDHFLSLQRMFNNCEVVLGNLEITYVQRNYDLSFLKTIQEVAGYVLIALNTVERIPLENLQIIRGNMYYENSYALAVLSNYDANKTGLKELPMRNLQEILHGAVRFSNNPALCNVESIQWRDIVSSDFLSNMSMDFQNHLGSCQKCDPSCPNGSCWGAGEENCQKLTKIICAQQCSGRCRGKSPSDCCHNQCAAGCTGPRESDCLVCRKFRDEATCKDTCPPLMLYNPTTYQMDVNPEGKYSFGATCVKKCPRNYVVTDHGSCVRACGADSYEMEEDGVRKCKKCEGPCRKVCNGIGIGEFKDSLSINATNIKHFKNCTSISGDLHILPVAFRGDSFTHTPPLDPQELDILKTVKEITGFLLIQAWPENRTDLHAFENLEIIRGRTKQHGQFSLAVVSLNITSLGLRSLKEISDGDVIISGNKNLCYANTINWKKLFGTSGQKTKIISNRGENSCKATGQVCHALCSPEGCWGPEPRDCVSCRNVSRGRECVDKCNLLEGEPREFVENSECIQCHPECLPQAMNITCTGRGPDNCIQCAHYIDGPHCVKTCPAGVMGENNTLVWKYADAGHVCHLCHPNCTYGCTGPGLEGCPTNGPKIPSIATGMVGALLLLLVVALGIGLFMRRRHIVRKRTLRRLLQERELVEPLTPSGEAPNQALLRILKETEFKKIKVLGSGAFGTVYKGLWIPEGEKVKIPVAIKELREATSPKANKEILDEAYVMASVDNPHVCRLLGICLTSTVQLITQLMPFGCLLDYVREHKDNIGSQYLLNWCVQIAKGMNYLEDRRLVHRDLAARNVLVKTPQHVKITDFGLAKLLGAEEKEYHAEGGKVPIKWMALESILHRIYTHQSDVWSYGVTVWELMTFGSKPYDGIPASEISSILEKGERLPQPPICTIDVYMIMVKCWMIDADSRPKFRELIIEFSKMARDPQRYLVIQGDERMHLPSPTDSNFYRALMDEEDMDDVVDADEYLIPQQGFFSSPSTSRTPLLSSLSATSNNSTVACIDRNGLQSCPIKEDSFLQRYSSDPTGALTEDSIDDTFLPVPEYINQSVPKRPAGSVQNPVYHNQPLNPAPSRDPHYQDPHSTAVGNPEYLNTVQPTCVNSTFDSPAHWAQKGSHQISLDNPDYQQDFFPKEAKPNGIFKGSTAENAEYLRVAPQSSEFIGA
Sequence of Platelet-derived growth factor receptor beta (P09619 whole entry): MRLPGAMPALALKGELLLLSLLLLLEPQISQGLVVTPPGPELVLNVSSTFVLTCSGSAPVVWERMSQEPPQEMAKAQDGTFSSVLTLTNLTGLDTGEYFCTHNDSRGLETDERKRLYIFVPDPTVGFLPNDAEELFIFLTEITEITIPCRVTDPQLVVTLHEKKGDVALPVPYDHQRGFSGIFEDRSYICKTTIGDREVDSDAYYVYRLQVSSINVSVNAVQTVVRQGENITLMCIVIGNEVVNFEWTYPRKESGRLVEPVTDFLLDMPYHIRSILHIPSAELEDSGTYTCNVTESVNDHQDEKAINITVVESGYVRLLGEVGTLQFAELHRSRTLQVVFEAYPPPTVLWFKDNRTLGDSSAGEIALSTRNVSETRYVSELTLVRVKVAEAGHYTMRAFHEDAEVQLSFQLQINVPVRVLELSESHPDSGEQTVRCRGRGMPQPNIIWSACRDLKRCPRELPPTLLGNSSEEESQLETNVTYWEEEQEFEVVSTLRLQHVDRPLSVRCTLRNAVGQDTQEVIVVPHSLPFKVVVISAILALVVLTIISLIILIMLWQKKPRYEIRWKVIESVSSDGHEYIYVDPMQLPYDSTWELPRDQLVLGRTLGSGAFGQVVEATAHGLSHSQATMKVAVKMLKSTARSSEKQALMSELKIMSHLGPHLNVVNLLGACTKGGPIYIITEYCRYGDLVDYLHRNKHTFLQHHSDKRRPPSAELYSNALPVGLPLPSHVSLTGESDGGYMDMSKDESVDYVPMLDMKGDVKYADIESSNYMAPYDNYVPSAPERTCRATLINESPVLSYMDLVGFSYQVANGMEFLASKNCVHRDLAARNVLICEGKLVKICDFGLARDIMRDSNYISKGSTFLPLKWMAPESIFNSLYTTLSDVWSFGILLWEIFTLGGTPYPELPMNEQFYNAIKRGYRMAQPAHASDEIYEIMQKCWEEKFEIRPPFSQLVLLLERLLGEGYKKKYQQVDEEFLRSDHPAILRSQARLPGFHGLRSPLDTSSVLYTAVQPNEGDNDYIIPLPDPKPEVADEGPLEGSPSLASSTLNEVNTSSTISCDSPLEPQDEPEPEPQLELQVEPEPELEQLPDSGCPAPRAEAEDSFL

One may read the IC50 as the midpoint of a concentration-inhibition curve. High values mean lower potency, low ones higher potency. With `Cn1c(Cc2ccccc2)cc2c(Nc3cccc(Br)c3)nc(N)nc21`, the IC50 in experiment [1] was above 200 µM; in experiment [2], above 200 µM; in experiment [3], 2.8 µM; in the experiment on A-431, 27.9 µM; in experiment [4], 6.22 µM.

As for `Cc1ccccc1Cc1cc2c(N(C)c3cccc(Br)c3)nc(N)nc2n1C`, the IC50 is 1.2 µM in experiment [1]; above 200 µM in experiment [2]; above 500 µM in experiment [3]; 226 µM in the experiment on A-431; 1.6 µM in experiment [4].

Take `CN(c1cccc(Br)c1)c1nc(N)nc2c1cc(Cc1ccccc1)n2C`: the IC50 is 254 µM in experiment [1]; above 200 µM in experiment [2]; 71.7 µM in experiment [3]; 50.9 µM in the experiment on A-431; 2.6 µM in experiment [4].

Regarding `CN(c1cccc(Br)c1)c1nc(N)nc2[nH]c(Cc3ccccc3)cc12`, the IC50 in experiment [1] is 53.1 µM; in experiment [2], 89.2 µM; in experiment [3], above 500 µM; with A-431 it was 45.7 µM; in experiment [4] it was 1.56 µM.

For the compound `COc1ccc(OC)c(Cc2cc3c(N(C)c4cccc(Br)c4)nc(N)nc3n2C)c1`, the IC50 in experiment [1] was 0.5 µM; in experiment [2], above 200 µM; in experiment [3] it was above 500 µM; in the experiment on A-431 it was 94.1 µM; in experiment [4] it was 2.05 µM.

Consider `COc1ccc(OC)c(Cc2cc3c(Nc4cccc(Br)c4)nc(N)nc3[nH]2)c1`, for which the IC50 in experiment [2] was found to be 0.62 µM; in experiment [4], 1.32 µM.

Take `Cc1ccccc1Cc1cc2c(N(C)c3cccc(Br)c3)nc(N)nc2[nH]1`: the IC50 in experiment [1] was 31.2 µM; in experiment [2], above 200 µM; in experiment [3], 34.8 µM; in the experiment on A-431, above 500 µM; in experiment [4], 0.93 µM.

As for `COc1ccc(OC)c(Cc2cc3c(N(C)c4cccc(Br)c4)nc(N)nc3[nH]2)c1`, the IC50 in experiment [1] was 144 µM; in experiment [2], above 200 µM; in experiment [3] it was 1.3 µM; with A-431 it was 197 µM; in experiment [4] it was 0.83 µM.

Take `COc1ccc(OC)c(Cc2cc3c(Nc4cccc(Br)c4)nc(N)nc3n2C)c1`: the IC50 is above 200 µM in experiment [1]; above 200 µM in experiment [2]; 348 µM in experiment [3]; 35.6 µM in the experiment on A-431; 3.3 µM in experiment [4].

On to `Cc1ccccc1Cc1cc2c(Nc3cccc(Br)c3)nc(N)nc2n1C`, for which the IC50 in experiment [1] was 12.8 µM; in experiment [2], 116 µM; in experiment [3] it was above 500 µM; in the experiment with A-431, 204 µM; in experiment [4] it was 3 µM.

Regarding `Cc1ccccc1Cc1cc2c(Nc3cccc(Br)c3)nc(N)nc2[nH]1`, in experiment [2], the IC50 turned out to be 0.25 µM. In other words, the sub-micromolar range.
